The values that follow come from ChEMBL document CHEMBL5137074 (J Med Chem, 2022).

Each structure is given as a SMILES string.

The target in data set [1] is Cytochrome P450 2D6 (Homo sapiens, UniProt P10635). Kind of data set: Inhibition of CYP2D6 (unknown origin).
The target in data set [2] is Cytochrome P450 2C9 (Homo sapiens, UniProt P11712). Description: Inhibition of CYP2C9 (unknown origin).
A short description of data set [3]: Apparent permeability across apical to basolateral side in human Caco-2 cells. (In general: Passage across Caco-2 layers is used to estimate intestinal permeability.)
Data set [4] in a line: Metabolic stability in human hepatocytes assessed as intrinsic clearance measured per 10^6 cells.
Data set [5] can be described thus: Oral bioavailability in CD-1 mouse at 2.5 to 5 mg/kg measured upto 24 hrs by HPLC-LCMS analysis. It counts as ADME, organism-based. As to conditions: in vivo, dose 2.5-5 mg/kg. Put shortly:
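Female CD1 mice (20–30 g) dosed IV at 1 mg/kg as a solution. Oral dosing at 2.5 or 5 mg/kg as a suspension in 0.5% methyl cellulose. […] Non-compartmental analysis.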

Data set [6] can be described thus: Oral bioavailability in Cynomolgous monkey at 1 mg/kg measured upto 24 hrs by reversed phase LCMS analysis. It counts as ADME, organism-based, Macaca fascicularis. As to conditions: cynomolgus monkey, in vivo.
Data set [7] has as its target T1, Cytochrome P450 3A4 (Homo sapiens, UniProt P08684). Kind of data set: Induction of CYP3A4 in human hepatocytes at 3 uM relative to rifampicin. It counts as ADME, cell-based, Hepatocyte. The procedure, abridged: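 Single-donor human hepatocytes exposed at 3 μM. CYP3A4 induction expressed as % of the 10 μM rifampicin positive control.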
Data set [8] concerns the target Voltage-gated inwardly rectifying potassium channel KCNH2 (Homo sapiens, UniProt Q12809). Kind of data set: Inhibition of human ERG by patch-clamp assay. It counts as toxicity.
The subject of data set [9] is OVCAR-3. Description: Antitumor activity against human OVCAR-3 cells xenografted in SCID/Beige mouse assessed as reduction in tumor growth measured upto 20 days by digital caliper method. It counts as functional, cell-based. As to conditions: dose 15-300 ppm, time <= 21.0 day, DDE = dose-dependent effect, in the assay text read “upto 21 days” for “upto 20 days”. Put shortly: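 Female SCID-beige mice (5–7 weeks) were implanted in the right flank with 5×10^6 OVCAR3 cells in 1:1 matrigel:media. At 100–150 mm3 they were randomised (n=8/group) and acclimatised to blank chow for 3–5 days. They then received drug-formulated chow at 15, 50 or 300 ppm for 21 days. Tumours were measured by caliper, with volume = 0.52×L×W2. TGI was calculated from group means at day 0 and the last day versus vehicle.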
(In general: Xenograft models place foreign cells or tissue in a host animal.)

Data set [10] in a line: Toxicity in SCID/Beige mouse xenografted with OVCAR-3 cells assessed as change in body weight at 300 ppm measured upto 21 days. It counts as cell-based. As to conditions: in vivo, 504 h, time < 21 day. Put shortly:
(§1)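 OVCAR3 flank xenografts in female SCID-beige mice (n=8) given drug-formulated chow for 21 days after blank-chow acclimatization. Individual body weight change relative to day 0 = (BWlast−BWday0)/BWday0 ×100. Food consumption was also monitored as two-day mean chow intake.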

Data set [11] in a line: Toxicity in SCID/Beige mouse xenografted with OVCAR-3 cells assessed as reduction in food consumption at 15 to 300 ppm incorporated with chow diet measured upto 21 days. It counts as cell-based. As to conditions: in vivo, po, 504 h, dose 15-300 ppm, time < 21 day. The procedure, abridged:
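The drug was dissolved in acetone and mixed into rodent meal at 300 ppm, then diluted with untreated feed to lower levels. Xenografted SCID-beige mice were acclimatised to blank chow, then fed 15, 50 or 300 ppm chow for 21 days. The two-day mean chow consumption was compared with mice on blank chow.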

The nature of data set [12]: Toxicity in SCID/Beige mouse xenografted with OVCAR-3 cells assessed as tolerated dose at 300 ppm measured upto 21 days. It counts as cell-based. As to conditions: in vivo, 504 h, time < 21 day. The procedure, abridged: as §1
Data set [13] in a line: Stability in SCID/Beige mouse plasma assessed as unbound compound at 50 to 300 ppm simulated dose incorporated with chow diet measured on 22 day. As to conditions: in vivo, po, dose 50-300 ppm. It counts as ADME. Put shortly: (§2)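 OVCAR3-bearing SCID-beige mice were fed drug-formulated chow. Whole blood was sampled at 6:30am and 4:30pm on days 2, 5 and 22 and quantified by LC-MS/MS. Blood levels were converted to free plasma levels using blood/plasma ratio 1.2 and CD-1 plasma fu 0.185. […] Time over EC90 was referenced to the tumour pCDK1(Thr14) EC90.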

Data set [14] can be described thus: Unbound Cmax in SCID/Beige mouse xenografted with OVCAR-3 cells at 50 ppm incorporated with chow diet. It counts as ADME. As to conditions: po. The procedure, abridged: as §2
The subject of data set [15] is OVCAR-3. Kind of data set: Antitumor activity against human OVCAR-3 cells xenografted in SCID/Beige mouse assessed as time over EC90 concentration at 15 ppm incorporated with chow diet. It counts as functional. Put shortly:
as §2

The nature of data set [16]: In vivo inhibition of PKMYT1 in SCID/Beige mouse xenografted with human OVCAR-3 cells assessed as inhibition of CDK1 phosphorylation measured upto 10 hrs post oral dose by ELISA method. It counts as functional. Put shortly:
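OVCAR3 tumours were collected 2, 6 and 10 h after oral BID dosing (n=4/group/time point). They were homogenised in Tris lysis buffer with protease and phosphatase inhibitors. pCDK1(Thr14) was measured by sandwich ELISA with an anti-CDK1 capture antibody, an anti-CDK1-pT14 detector and an anti-rabbit HRP secondary, read at 450 nm. Signal was expressed relative to vehicle, and the free-plasma EC50 was derived by non-linear dose-response fitting.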

For data set [17] the following is noted: rat, in vivo, po, 5 mg/kg, 24 h.
The target in data set [18] is T1, Cytochrome P450 3A4. Kind of data set: Inhibition of CYP3A4 (unknown origin).
Data set [19] can be described thus: Plasma protein binding in rat at 1 uM.
A short description of data set [20]: Plasma protein binding in human at 1 uM. It counts as ADME, cell-free. The procedure, abridged:
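Plasma protein binding measured at 1 μM compound in human plasma, with rat plasma run alongside.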

Data set [21] is described as follows: Oral bioavailability in Beagle dog at 1 mg/kg measured upto 24 hrs by reversed phase LCMS analysis. It counts as ADME, organism-based, Canis lupus familiaris. As to conditions: in vivo.
For data set [22] the following is noted: rat, in vivo, iv, 1 mg/kg, 24 h.
Data set [23] deals with Wee1-like protein kinase (Homo sapiens, UniProt P30291). Kind of data set: Inhibition of WEE1 (unknown origin).
Data set [24] has as its target T2, Ephrin type-B receptor 3 (Homo sapiens, UniProt P54753).
T2 sequence (P54753 whole entry): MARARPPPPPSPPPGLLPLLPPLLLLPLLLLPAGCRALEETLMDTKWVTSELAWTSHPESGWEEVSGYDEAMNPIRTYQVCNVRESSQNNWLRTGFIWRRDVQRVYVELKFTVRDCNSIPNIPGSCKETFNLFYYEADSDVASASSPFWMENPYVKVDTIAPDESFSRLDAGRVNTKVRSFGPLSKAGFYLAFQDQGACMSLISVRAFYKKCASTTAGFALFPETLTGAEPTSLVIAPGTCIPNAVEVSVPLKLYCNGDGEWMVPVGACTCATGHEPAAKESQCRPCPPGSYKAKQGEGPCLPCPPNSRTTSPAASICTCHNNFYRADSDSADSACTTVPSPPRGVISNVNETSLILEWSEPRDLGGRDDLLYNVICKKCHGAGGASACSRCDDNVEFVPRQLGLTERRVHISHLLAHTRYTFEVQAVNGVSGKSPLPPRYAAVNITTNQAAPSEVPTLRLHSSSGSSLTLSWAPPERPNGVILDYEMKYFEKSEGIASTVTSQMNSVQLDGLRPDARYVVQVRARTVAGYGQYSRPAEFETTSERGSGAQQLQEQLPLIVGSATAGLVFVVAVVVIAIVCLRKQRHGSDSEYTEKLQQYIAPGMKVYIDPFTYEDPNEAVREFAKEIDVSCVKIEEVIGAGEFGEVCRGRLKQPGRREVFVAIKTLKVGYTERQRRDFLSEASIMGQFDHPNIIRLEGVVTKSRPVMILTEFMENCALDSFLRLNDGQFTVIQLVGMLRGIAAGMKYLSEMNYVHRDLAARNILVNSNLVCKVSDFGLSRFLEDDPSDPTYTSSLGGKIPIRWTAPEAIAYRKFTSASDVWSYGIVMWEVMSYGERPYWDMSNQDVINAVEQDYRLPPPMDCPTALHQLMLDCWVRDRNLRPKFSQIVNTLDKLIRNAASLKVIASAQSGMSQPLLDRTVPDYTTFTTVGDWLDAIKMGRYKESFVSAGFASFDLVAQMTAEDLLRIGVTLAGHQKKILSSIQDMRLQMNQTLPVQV
Kind of data set: Inhibition of full length Nano-luc fused EPHB3 in human HEK-293T cells incubated for 2 hrs by cell based NanoBRET target engagement assay. The procedure, abridged: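 HEK293T cells transiently transfected with the NanoLuc–kinase fusion vector plus carrier DNA and left overnight at 37 °C/5% CO2. Cells were resuspended in phenol red-free Opti-MEM at 17000 cells/well with the tracer. They were then exposed to compound for 2 h at 37 °C, and substrate/inhibitor mix was added. Acceptor (610 nm) and donor (450 nm) emissions were read.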
In general terms: BRET reads energy transfer from a luciferase to a nearby fluorophore.

T1 sequence (P08684 whole entry): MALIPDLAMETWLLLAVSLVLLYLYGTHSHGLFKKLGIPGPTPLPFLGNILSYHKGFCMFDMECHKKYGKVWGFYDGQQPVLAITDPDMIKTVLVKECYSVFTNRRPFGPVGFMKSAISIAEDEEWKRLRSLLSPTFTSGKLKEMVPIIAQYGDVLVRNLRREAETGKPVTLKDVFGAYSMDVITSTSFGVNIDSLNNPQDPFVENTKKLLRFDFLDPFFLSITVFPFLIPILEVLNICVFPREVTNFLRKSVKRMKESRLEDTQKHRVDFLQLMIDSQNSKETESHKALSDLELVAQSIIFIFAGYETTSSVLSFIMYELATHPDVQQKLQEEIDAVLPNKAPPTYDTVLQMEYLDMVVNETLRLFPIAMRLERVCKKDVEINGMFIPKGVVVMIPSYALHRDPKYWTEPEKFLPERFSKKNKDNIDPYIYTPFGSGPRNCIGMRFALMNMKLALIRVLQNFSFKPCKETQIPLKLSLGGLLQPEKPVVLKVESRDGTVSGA
Chain of Wee1-like protein kinase (P30291 whole entry): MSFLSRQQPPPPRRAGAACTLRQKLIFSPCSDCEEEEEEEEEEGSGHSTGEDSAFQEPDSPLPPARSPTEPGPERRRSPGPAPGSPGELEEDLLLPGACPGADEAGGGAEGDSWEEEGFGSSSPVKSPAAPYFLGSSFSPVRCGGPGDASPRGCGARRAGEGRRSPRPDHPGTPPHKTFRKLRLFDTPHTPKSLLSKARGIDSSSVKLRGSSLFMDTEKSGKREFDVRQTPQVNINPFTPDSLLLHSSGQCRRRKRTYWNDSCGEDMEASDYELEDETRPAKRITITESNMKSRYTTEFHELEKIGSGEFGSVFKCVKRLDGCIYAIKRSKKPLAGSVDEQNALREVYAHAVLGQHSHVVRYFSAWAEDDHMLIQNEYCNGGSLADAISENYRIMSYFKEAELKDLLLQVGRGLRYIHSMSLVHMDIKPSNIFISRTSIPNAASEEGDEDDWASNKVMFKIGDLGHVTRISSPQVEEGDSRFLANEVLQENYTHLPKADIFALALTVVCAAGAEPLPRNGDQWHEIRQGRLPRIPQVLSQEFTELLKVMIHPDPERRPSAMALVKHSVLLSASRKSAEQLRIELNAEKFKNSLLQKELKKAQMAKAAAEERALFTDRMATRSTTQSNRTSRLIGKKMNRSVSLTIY
Chain of Cytochrome P450 2D6 (P10635 whole entry): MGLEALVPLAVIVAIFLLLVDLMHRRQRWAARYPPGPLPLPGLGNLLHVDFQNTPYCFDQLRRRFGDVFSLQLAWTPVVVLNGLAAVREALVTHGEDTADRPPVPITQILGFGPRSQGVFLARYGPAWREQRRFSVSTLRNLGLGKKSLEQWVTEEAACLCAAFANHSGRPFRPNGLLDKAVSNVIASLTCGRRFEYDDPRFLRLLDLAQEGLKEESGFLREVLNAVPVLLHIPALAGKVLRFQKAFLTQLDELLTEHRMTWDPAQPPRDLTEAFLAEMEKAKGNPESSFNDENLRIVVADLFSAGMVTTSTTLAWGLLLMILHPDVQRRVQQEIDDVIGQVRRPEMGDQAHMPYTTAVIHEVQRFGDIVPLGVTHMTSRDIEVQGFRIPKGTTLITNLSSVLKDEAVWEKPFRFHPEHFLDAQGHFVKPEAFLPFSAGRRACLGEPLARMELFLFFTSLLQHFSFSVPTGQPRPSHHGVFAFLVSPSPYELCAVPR
Chain of Cytochrome P450 2C9 (P11712 whole entry): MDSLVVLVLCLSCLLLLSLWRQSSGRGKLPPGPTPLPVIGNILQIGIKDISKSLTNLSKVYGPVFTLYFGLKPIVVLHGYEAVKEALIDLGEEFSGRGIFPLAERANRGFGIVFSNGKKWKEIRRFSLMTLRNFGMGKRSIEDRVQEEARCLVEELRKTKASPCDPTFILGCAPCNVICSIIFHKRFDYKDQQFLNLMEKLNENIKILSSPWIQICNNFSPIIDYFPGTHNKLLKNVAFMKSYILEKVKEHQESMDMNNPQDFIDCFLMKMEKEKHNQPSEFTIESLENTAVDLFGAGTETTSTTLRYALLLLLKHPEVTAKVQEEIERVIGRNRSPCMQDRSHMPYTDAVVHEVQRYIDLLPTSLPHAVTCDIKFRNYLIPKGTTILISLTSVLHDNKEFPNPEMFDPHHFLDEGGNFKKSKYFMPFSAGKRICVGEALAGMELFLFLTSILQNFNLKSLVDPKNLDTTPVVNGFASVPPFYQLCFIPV
Chain of Voltage-gated inwardly rectifying potassium channel KCNH2 (Q12809 whole entry): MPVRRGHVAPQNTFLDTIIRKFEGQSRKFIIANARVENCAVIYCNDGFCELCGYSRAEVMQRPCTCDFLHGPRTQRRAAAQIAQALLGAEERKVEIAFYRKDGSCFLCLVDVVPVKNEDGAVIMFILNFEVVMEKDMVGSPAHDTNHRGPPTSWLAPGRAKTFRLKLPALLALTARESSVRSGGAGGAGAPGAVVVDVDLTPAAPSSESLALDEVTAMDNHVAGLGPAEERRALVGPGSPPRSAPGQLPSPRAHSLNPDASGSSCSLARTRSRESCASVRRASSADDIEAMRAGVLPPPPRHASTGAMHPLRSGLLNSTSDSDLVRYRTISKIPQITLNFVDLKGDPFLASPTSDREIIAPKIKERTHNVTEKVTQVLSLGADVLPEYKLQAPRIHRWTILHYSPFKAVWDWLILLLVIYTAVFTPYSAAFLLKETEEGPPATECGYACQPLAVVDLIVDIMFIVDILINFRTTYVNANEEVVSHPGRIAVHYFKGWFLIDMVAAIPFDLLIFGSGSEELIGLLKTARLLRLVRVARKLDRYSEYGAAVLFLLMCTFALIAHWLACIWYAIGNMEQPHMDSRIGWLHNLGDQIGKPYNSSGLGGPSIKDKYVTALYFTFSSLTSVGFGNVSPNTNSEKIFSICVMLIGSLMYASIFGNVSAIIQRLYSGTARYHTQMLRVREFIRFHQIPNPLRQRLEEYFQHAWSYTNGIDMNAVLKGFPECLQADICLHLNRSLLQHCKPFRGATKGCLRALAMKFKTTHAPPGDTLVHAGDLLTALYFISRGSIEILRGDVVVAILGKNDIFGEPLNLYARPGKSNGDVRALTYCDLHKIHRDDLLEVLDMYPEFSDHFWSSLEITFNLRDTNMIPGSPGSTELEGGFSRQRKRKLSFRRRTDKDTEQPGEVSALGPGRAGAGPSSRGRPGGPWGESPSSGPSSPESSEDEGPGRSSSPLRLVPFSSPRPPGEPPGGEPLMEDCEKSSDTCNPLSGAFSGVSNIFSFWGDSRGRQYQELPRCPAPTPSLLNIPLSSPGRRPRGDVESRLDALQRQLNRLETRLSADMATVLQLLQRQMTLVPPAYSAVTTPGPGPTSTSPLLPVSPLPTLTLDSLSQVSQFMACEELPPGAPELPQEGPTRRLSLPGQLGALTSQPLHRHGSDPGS

One may read the IC50 as the concentration that inhibits the measured activity by half. In general, EC50 refers to the midpoint of the concentration-response curve. Broadly, the EC90 is the concentration needed for an effect of 90%. With `Cc1cc2c(C(N)=O)c(N)n(-c3c(C)ccc(O)c3C)c2nc1C` [LUNRESERTIB], the IC50 in data set [1] was above 30000 nM; in [2], above 30000 nM; in data set [8], above 100000 nM. Also, the Papp in data set [3] is reported as 15.2 10^-6 cm/s. For the same compound, in [4], the CLH stood at 3.2 µL/min. Further, the F in [5] is recorded as 37%; in [6], 29%; in data set [17] (Sprague-Dawley), 48%. The Activity in data set [7] is 12.5%; in data set [9], “Dde”; in data set [10], “Non-Toxic”; in data set [11], “Non-Toxic”; in data set [12], “Non-Toxic”. Further, the Stability result in data set [13] is “Stable”. The fCmax in data set [14] was determined as 15.5 nM. Moreover, the Time in [15] stood at 0 h. Besides, the EC50 in data set [16] (Homo sapiens, OVCAR-3, 10 h) turned out to be 0.2 nM. In addition, the EC90 in data set [16] (route po, time <= 10 hrs) is on record as 11 nM.

Broadly, the hepatocyte CLint is the rate of metabolic loss divided by the concentration. In the case of `Cc1ccc(O)c(C)c1-n1c(N)c(C(N)=O)c2cc(Cl)cnc21`, the concentration for half-maximal inhibition (IC50) was above 30000 nM in [1], 26000 nM in data set [2] and above 30000 nM in data set [18]. Further, the Papp in data set [3] was 18.3 10^-6 cm/s. For the same compound, the PPB in data set [19] turned out to be 88.1%; in [20], 89.6%. The hepatocyte CLint in [4] stood at 4.5 µL/min/1e6 cells. Moreover, the F worked out at 21% in data set [5], 33% in data set [21], 32% in data set [6] and 37% in data set [17]. The Activity in data set [7] is listed as 26.7%. For the same compound, the CL free in [22] is 215 mL/min/kg.

Regarding `Cc1ccc(O)c(Cl)c1-n1c(N)c(C(N)=O)c2nc3ccccc3nc21`, the figures for the IC50 in data set [23] and in data set [24] were 940 nM and 7 nM, respectively.

Turning to `Cc1ccc(O)cc1-n1c(N)c(C(N)=O)c2nc3ccccc3nc21`, the IC50 in data set [23] amounted to 3700 nM; in [24], 7 nM.

For `Cc1ccc(O)cc1-n1c(N)c(C(N)=O)c2cc3ccccc3nc21`, in data set [24], the IC50 came out at 7 nM.
